Experimental data taken from ChEMBL document CHEMBL5236612, “Heterobivalent Inhibitors of Acetyl-CoA Carboxylase: Drug Target Residence Time and Time-Dependent Antibacterial Activity” (J Med Chem, 2022).
Converted amounts (≈) assume the structure as drawn. The source made the active and inactive calls. The calls are words filed in the database; no cut-off is given here.

Key:
[1] = Inhibition of Escherichia coli ACC expressed in Escherichia coli BL21(DE3) pLysS incubated for 45 mins in presence of ATP and acetyl coA by fluorescence polarization assay
Summary of the method: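 E. coli BC (1 nM), biotinylated BCCP (2 nM) and CT (1 nM), His-tag purified then size-exclusion purified, preincubated with inhibitor in 100 mM HEPES pH 8.0, 15 mM KHCO3, 20 mM MgCl2. ADP detected by Transcreener fluorescence polarization; Morrison fit for Ki when tight binding; triplicate.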

Escherichia coli [2] = assay: Antibacterial activity against Escherichia coli K12 incubated for 24 hrs by microbroth dilution method; format: functional
Escherichia coli [3] = assay: Antibacterial activity against acrAB knockout Escherichia coli MG1655 incubated for 24 hrs in presence of PMBN by microbroth dilution method; format: functional
Escherichia coli [4] = assay: Antibacterial activity against tolC knockout Escherichia coli incubated for 24 hrs by microbroth dilution method; format: functional
Escherichia coli [5] = assay: Antibacterial activity against tolC knockout Escherichia coli incubated for 24 hrs in presence of PMBN by microbroth dilution method; format: functional
[6] = Inhibition of Escherichia coli biotin carboxylase in presence of ATP and NADH by UV-Vis spectrophotometric assay
Escherichia coli [7] = assay: Additive antibacterial activity against Escherichia coli harbouring TolC-deficient mutant assessed as fractional inhibitory concentration index; format: functional
Summary of the method: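 Checkerboard MIC of two compounds combined against tolC-knockout E. coli, without PMBN; FIC index derived from combination MICs.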

Escherichia coli [8] = assay: (§1) Displacement of 11-(4-(22-(2,4-dibromo-3-(2,7-diaminopyrido[2,3-d]pyrimidin-6-yl)phenoxy)-5,8,11,14,17,20-hexaoxadocos-1-yl)-1H-1,2,3-triazol-1-yl)-N-((1S)-3-(((2S)-3-methyl-1-((3R,4S)-4-methyl-2,5-dioxopyrrolidin-3-yl)-1-oxobutan-2-yl)amino)-3-oxo-1-phenylpropyl)undecanamide from Escherichia coli ACC expressed in Escherichia coli BL21(DE3) pLysS at 100 uM preincubated for 1 hr followed by compound addition by LC-MS/MS method
Summary of the method: (§2)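 Purified E. coli ACC (1 μM), in 100 mM HEPES pH 8.0 with 15 mM KHCO3 and 20 mM MgCl2, was held 1 h at 22 °C with equimolar heterobivalent inhibitor. Competitor was then added: 100 μM of one warhead alone, or 50 μM each of both warheads together. At timed points, aliquots were spun through G-25 gel filtration columns in 10 mM ammonium formate pH 8.0. Flow-through was denatured in 50% MeCN and bound inhibitor quantified by LC-MS/MS. Dissociation rate came from a single-exponential fit.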

Escherichia coli [9] = assay: as §1, with “50” for “100”, “hr in presence of Moiramide-B” for “hr”; summary of the method: as §2
[10] = Inhibition of Escherichia coli ACC incubated for 5 mins
Summary of the method: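 ACC reconstituted from 1 nM BC, 2 nM biotinylated BCCP and 1 nM CT (His-tagged E. coli proteins) in 100 mM HEPES pH 8.0 with 15 mM KHCO3 and 20 mM MgCl2. Enzyme was mixed with inhibitor or DMSO, and reactions were started with 10 μM ATP and 200 μM acetyl-CoA. ADP formed was read by Transcreener fluorescence polarization after a 45 min endpoint.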

Escherichia coli [11] = assay: Antibacterial activity against Escherichia coli harbouring TolC-deficient mutant assessed as post antibiotic effect by measuring time required for increase in 1 log10 CFU/ml of bacteria at 8 times MIC incubated for 1 hr followed by compound washout and measured for 16 hrs; format: functional
Escherichia coli [12] = assay: Antibacterial activity against Escherichia coli harbouring TolC-deficient mutant assessed as post antibiotic effect by measuring time required for increase in 1 log10 CFU/ml of bacteria at 16 times MIC incubated for 1 hr followed by compound washout and measured for 16 hrs; format: functional
Escherichia coli [13] = assay: Antibacterial activity against Escherichia coli harbouring TolC-deficient mutant assessed as post antibiotic effect by measuring time required for increase in 1 log10 CFU/ml of bacteria at 32 times MIC incubated for 1 hr followed by compound washout and measured for 16 hrs; format: functional
Escherichia coli [14] = assay: as §1, with “50” for “100”, “hr in presence of 6-(2,6-dibromophenyl)pyrido[2,3-d]pyrimidine-2,7-diamine” for “hr”; summary of the method: as §2
Escherichia coli [15] = assay: Antibacterial activity against Escherichia coli incubated for 24 hrs in presence of PMBN by microbroth dilution method; format: functional
Escherichia coli [16] = assay: Antibacterial activity against acrAB knockout Escherichia coli MG1655 incubated for 24 hrs by microbroth dilution method; format: functional
Escherichia coli [17] = assay: Synergistic antibacterial activity against Escherichia coli harbouring TolC-deficient mutant assessed as fractional inhibitory concentration index at […] in presence of PMBN; format: functional; details: dose 0.025 µM
[18] = Inhibition of Escherichia coli ACC expressed in Escherichia coli BLR(DE3) cells

Compound | IC50 [1] [nM] | MIC (Escherichia coli [2]) [µM] | MIC (Escherichia coli [3]) [µM] | MIC (Escherichia coli [4]) [µM] | MIC (Escherichia coli [5]) [µM] | Activity (Escherichia coli [8]) | other results
C#CCCCCOCCOCCOCCOCCOCCOCCOCCOCCOCCOCCOCCOCCOCCOCCOCCOc1ccc(Br)c(-c2cc3cnc(N)nc3nc2N)c1Br | 64 | > 25 | > 25 | 25 (≈ 28.8 µg/mL) | 12.5 | – | –
Nc1ncc2cc(-c3c(Br)ccc(OCCO)c3Br)c(N)nc2n1 | – | – | – | – | – | – | IC50 [6]: 550 nM
Nc1ncc2cc(-c3c(Br)cccc3Br)c(N)nc2n1 | – | – | – | 1.56 (≈ 0.616 µg/mL) | – | inactive | fractional inhibitory concentration index (FICI) (Escherichia coli [7]): 0.5; Activity (Escherichia coli [9]): Active; IC50 [10]: < 5 nM
C#CCCCCOCCOCCOCCOCCOCCOCCOCCOCCOCCOCCOCCOCCOc1ccc(Br)c(-c2cc3cnc(N)nc3nc2N)c1Br | 82 | > 25 | > 25 | 25 (≈ 25.5 µg/mL) | – | – | –
C#CCCCCOCCOCCOCCOCCOCCOCCOc1ccc(Br)c(-c2cc3cnc(N)nc3nc2N)c1Br | 32 | > 25 | 6.25 | – | – | – | –
C#CCCCCOCCOCCOCCOCCOCCOCCOCCOCCOCCOCCOCCOCCOCCOCCOCCOCCOCCOCCOc1ccc(Br)c(-c2cc3cnc(N)nc3nc2N)c1Br | 126 | – | > 25 | > 25 | 12.5 | – | –
CC(C)[C@H](NC(=O)C[C@H](NC(=O)CCCCCCCCCCn1cc(CCCCOCCOCCOCCOCCOCCOCCOCCOCCOCCOc2ccc(Br)c(-c3cc4cnc(N)nc4nc3N)c2Br)nn1)c1ccccc1)C(=O)[C@@H]1C(=O)NC(=O)[C@H]1C | – | > 25 | 3.13 | – | 0.78 | inactive | Ki [1]: 0.31 nM; PAE (Escherichia coli [11]): 1.2 h; PAE (Escherichia coli [12]): 1.8 h; PAE (Escherichia coli [13]): 3.4 h; Activity (Escherichia coli [9]): Active; Activity (Escherichia coli [14]): Active
C/C=C/C=C/C(=O)N[C@@H](CC(=O)N[C@H](C(=O)[C@@H]1C(=O)NC(=O)[C@H]1C)C(C)C)c1ccccc1 | 4.5 | > 25 | 0.39 | 1.56 (≈ 0.708 µg/mL) | 0.1 | inactive | MIC (Escherichia coli [15]): 3.13 µM; MIC (Escherichia coli [16]): 25 µM (≈ 11.3 µg/mL); fractional inhibitory concentration index (FICI) (Escherichia coli [7]): 0.5; FIC (Escherichia coli [17]): 0.38; Activity (Escherichia coli [14]): Active; IC50 [18]: 6 nM
COc1cc(Br)c(-c2cc3cnc(N)nc3nc2N)c(Br)c1 | – | – | – | – | – | – | IC50 [6]: 1200 nM
C#CCCCCOCCOCCOCCOc1ccc(Br)c(-c2cc3cnc(N)nc3nc2N)c1Br | 19 | > 25 | 3.13 | – | 1.56 | – | –
CC(C)[C@H](NC(=O)C[C@H](NC(=O)CCCCCCCCCCn1cc(CCCCOCCOCCOCCOc2ccc(Br)c(-c3cc4cnc(N)nc4nc3N)c2Br)nn1)c1ccccc1)C(=O)[C@@H]1C(=O)NC(=O)[C@H]1C | – | > 25 | 6.25 | 3.13 (≈ 3.73 µg/mL) | 0.78 | inactive | Ki [1]: 0.26 nM; PAE (Escherichia coli [11]): 1 h; PAE (Escherichia coli [12]): 1.2 h; PAE (Escherichia coli [13]): 2.6 h; Activity (Escherichia coli [9]): Active; Activity (Escherichia coli [14]): Active
CC(C)[C@H](NC(=O)C[C@H](NC(=O)CCCCCCCCCCn1cc(CCCCOCCOCCOCCOCCOCCOCCOc2ccc(Br)c(-c3cc4cnc(N)nc4nc3N)c2Br)nn1)c1ccccc1)C(=O)[C@@H]1C(=O)NC(=O)[C@H]1C | – | > 25 | 3.13 | – | 0.39 | – | Ki [1]: 0.25 nM; MIC (Escherichia coli [15]): > 25 µM; MIC (Escherichia coli [16]): > 25 µM; PAE (Escherichia coli [11]): 1.7 h; PAE (Escherichia coli [12]): 1.7 h; PAE (Escherichia coli [13]): 3.4 h
Nc1ncc2cc(-c3c(Br)cc(OCCO)cc3Br)c(N)nc2n1 | – | – | – | – | – | – | IC50 [6]: 730 nM
CC(C)[C@H](NC(=O)C[C@H](NC(=O)CCCCCCCCCCn1cc(CCCCOc2ccc(Br)c(-c3cc4cnc(N)nc4nc3N)c2Br)nn1)c1ccccc1)C(=O)[C@@H]1C(=O)NC(=O)[C@H]1C | 1.81 | > 25 | 12.5 | – | 0.78 | inactive | PAE (Escherichia coli [11]): 1.9 h; PAE (Escherichia coli [12]): 2.2 h; PAE (Escherichia coli [13]): 3.8 h; Activity (Escherichia coli [9]): Active; Activity (Escherichia coli [14]): Active
C#CCCCCOc1ccc(Br)c(-c2cc3cnc(N)nc3nc2N)c1Br | ≤ 1 | > 25 | 0.78 | 1.56 (≈ 0.766 µg/mL) | 0.78 | – | MIC (Escherichia coli [15]): 12.5 µM; MIC (Escherichia coli [16]): > 25 µM
C#CCCCCOCCOCCOCCOCCOCCOCCOCCOCCOCCOc1ccc(Br)c(-c2cc3cnc(N)nc3nc2N)c1Br | 98 | > 25 | 15 | 25 (≈ 22.2 µg/mL) | 12.5 | – | –
CC(C)[C@H](NC(=O)C[C@H](NC(=O)CCCCCCCCCCN=[N+]=[N-])c1ccccc1)C(=O)[C@@H]1C(=O)NC(=O)[C@H]1C | 74 | > 25 | 1.56 | – | 0.2 | – | MIC (Escherichia coli [15]): 12.5 µM; MIC (Escherichia coli [16]): > 25 µM
CC(C)[C@H](NC(=O)C[C@H](NC(=O)CCCCCCCCCCn1cc(CCCCOCCOCCOCCOCCOCCOCCOCCOCCOCCOCCOCCOCCOc2ccc(Br)c(-c3cc4cnc(N)nc4nc3N)c2Br)nn1)c1ccccc1)C(=O)[C@@H]1C(=O)NC(=O)[C@H]1C | – | > 25 | 6.25 | – | 1.56 | inactive | Ki [1]: 0.18 nM; PAE (Escherichia coli [11]): 2.1 h; PAE (Escherichia coli [12]): 2.6 h; PAE (Escherichia coli [13]): 3.6 h; Activity (Escherichia coli [9]): Active; Activity (Escherichia coli [14]): Active
COc1ccc(Br)c(-c2cc3cnc(N)nc3nc2N)c1Br | – | – | – | – | – | – | IC50 [6]: ≤ 250 nM
CC(C)[C@H](NC(=O)C[C@H](NC(=O)CCCCCCCCCCn1cc(CCCCOCCOCCOCCOCCOCCOCCOc2cc(Br)c(-c3cc4cnc(N)nc4nc3N)c(Br)c2)nn1)c1ccccc1)C(=O)[C@@H]1C(=O)NC(=O)[C@H]1C | 3.53 | – | > 25 | 6.25 (≈ 8.28 µg/mL) | 0.78 | – | –
C#CCCCCOCCOCCOCCOCCOCCOCCOc1cc(Br)c(-c2cc3cnc(N)nc3nc2N)c(Br)c1 | 849 | – | > 25 | – | > 25 | – | –
CC(C)[C@H](NC(=O)C[C@H](NC(=O)CCCCCCCCCCn1cc(CCCCOCCOCCOCCOCCOCCOCCOCCOCCOCCOCCOCCOCCOCCOCCOCCOc2ccc(Br)c(-c3cc4cnc(N)nc4nc3N)c2Br)nn1)c1ccccc1)C(=O)[C@@H]1C(=O)NC(=O)[C@H]1C | – | > 25 | 12.5 | – | 1.56 | inactive | Ki [1]: 0.33 nM; PAE (Escherichia coli [11]): 1.9 h; PAE (Escherichia coli [12]): 3.8 h; PAE (Escherichia coli [13]): 4.6 h; Activity (Escherichia coli [9]): Active; Activity (Escherichia coli [14]): Active
